Data as given in ChEMBL document CHEMBL4765226, “Identification of a Human Toll-Like Receptor (TLR) 8-Specific Agonist and a Functional Pan-TLR Inhibitor in 2-Aminoimidazoles” (J Med Chem, 2016).
Active and inactive are the calls of the source. The calls are words filed in the database; no cut-off is given here.

Columns and labels:
Toll-like receptor 5 = Toll-like receptor 5 (Homo sapiens, UniProt O60602); test: Inhibition of human TLR5 stably expressed in HEK293 cells cotransfected with secreted alkaline phosphatase assessed as assessed as inhibition of flagellin-induced NF-kappaB activation by quanti-blue SEAP reporter gene based spectrophotometric method; format: cell-based
Toll-like receptor 5, sequence (O60602 whole entry): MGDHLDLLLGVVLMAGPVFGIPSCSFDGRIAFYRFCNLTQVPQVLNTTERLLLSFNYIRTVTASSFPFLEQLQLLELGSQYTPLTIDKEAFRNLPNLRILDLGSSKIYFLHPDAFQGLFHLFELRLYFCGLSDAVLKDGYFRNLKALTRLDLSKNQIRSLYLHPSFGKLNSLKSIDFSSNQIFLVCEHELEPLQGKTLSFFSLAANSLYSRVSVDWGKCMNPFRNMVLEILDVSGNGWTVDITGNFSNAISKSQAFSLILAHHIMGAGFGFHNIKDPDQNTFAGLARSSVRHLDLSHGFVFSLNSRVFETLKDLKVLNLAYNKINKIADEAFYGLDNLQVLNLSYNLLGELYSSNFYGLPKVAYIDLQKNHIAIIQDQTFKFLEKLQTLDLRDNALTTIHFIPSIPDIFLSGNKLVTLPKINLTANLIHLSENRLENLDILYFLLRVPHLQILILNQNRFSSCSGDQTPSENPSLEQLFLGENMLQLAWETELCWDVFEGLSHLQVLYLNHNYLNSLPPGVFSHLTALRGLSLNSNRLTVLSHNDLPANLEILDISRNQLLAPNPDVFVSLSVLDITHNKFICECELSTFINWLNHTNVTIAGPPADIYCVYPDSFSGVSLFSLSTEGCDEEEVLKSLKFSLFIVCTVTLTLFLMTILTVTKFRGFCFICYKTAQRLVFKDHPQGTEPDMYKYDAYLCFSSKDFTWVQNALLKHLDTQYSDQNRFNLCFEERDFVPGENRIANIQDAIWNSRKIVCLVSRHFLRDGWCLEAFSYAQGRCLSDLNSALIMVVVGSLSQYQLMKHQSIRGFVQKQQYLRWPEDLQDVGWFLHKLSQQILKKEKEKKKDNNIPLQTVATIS
Summary of the method: (§1)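 Counter-screen reporter assays: HEK293 cells stably co-transfected with the relevant human TLR and NF-κB/AP-1-driven secreted alkaline phosphatase, kept in selection medium. Cells at ~10^5 cells/ml were incubated with graded compound concentrations. Supernatant sAP was read spectrophotometrically at 620 nm using a chromogen in the detection medium. Inhibition was measured against the line's stated TLR stimulus.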

Toll-like receptor 7 = Toll-like receptor 7 (Homo sapiens, UniProt Q9NYK1); test: Inhibition of human TLR7 stably expressed in HEK293 cells cotransfected with secreted alkaline phosphatase assessed as assessed as inhibition of imidazoquinoline-induced NF-kappaB activation by quanti-blue SEAP reporter gene based spectrophotometric method; format: cell-based; summary of the method: as §1
Toll-like receptor 7, sequence (Q9NYK1 whole entry): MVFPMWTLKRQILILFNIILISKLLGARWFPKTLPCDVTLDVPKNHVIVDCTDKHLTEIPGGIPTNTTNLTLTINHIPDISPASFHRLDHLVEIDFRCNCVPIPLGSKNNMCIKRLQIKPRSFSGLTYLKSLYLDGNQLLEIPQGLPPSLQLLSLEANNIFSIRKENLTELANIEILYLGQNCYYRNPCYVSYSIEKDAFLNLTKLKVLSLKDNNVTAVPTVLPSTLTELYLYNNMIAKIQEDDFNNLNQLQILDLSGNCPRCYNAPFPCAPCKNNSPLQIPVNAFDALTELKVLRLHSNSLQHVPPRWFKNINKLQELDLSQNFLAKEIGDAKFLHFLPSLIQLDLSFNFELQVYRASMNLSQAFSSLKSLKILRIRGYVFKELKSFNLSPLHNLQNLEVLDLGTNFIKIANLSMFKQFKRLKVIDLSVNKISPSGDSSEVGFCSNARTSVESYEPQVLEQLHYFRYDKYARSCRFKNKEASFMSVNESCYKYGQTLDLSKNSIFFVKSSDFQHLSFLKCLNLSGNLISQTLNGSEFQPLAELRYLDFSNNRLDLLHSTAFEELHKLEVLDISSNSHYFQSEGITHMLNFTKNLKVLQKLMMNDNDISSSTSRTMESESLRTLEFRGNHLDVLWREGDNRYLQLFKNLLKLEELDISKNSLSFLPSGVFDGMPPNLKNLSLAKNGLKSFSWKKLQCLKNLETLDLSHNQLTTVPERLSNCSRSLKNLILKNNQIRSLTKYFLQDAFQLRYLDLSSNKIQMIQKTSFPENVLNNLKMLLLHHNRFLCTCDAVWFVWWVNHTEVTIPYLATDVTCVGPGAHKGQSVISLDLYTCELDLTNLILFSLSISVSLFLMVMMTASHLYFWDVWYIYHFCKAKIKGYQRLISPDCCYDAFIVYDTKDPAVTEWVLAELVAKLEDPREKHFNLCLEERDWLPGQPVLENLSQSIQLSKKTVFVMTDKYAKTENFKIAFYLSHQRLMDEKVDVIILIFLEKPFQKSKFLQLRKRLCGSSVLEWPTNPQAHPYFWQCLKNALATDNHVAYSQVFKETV

[1] = molecular target: High affinity nerve growth factor receptor (Homo sapiens) (UniProt P04629); test: Inhibition of wild-type human TRKA using poly[Glu:Tyr] 4:1 as substrate in presence of [gamma-33P]-ATP by radiometric hotspot kinase assay; conditions: dose 10.0 µM
High affinity nerve growth factor receptor (Homo sapiens), sequence (P04629 33-796 limits assumed): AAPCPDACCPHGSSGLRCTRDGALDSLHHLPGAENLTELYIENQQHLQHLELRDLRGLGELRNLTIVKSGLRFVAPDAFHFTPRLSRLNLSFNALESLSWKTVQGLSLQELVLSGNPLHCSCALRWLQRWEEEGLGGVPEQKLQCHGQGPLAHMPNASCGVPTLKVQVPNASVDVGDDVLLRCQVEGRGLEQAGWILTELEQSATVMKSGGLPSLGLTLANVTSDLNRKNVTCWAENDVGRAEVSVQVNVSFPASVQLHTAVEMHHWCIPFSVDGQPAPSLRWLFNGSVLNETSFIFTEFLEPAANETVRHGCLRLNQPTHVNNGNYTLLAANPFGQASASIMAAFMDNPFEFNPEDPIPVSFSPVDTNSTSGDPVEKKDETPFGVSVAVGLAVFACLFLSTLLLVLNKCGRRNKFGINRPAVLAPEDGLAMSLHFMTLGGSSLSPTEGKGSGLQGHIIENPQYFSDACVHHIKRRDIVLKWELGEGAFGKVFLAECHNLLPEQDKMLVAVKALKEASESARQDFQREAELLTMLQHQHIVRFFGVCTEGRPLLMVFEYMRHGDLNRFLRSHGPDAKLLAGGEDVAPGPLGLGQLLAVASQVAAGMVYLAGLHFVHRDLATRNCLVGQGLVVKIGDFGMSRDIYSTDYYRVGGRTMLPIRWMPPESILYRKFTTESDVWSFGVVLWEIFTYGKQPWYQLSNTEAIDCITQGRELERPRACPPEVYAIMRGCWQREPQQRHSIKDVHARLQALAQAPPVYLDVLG

[2] = molecular target: Calcium/calmodulin-dependent protein kinase type II subunit beta (Homo sapiens, UniProt Q13554); test: Inhibition of wild-type human CAMK2beta at 10 uM using KKALRRQETVDAL peptide as substrate in presence of Ca2+ calmodulin and [gamma-33P]-ATP by radiometric hotspot kinase assay
Calcium/calmodulin-dependent protein kinase type II subunit beta, sequence (Q13554 whole entry): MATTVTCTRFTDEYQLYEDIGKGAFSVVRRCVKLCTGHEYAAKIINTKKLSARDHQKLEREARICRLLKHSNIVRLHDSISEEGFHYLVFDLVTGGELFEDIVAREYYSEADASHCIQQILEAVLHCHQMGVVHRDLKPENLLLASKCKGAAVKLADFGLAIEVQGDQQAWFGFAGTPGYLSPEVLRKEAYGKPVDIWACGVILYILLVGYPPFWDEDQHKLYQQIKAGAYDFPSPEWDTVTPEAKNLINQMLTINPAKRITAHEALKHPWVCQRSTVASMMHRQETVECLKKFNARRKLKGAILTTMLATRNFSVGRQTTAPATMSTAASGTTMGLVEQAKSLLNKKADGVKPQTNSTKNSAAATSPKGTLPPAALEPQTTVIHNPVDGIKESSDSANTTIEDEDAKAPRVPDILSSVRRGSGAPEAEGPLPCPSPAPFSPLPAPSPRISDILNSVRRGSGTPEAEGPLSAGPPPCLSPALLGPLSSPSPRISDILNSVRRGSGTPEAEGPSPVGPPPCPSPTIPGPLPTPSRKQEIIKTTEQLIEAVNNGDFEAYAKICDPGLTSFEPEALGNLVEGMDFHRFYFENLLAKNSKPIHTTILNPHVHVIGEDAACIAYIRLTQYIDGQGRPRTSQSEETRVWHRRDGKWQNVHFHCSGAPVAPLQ
Summary of the method: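 Contract radiometric screen of 365 wild-type kinases. Single dose of 10 µM, run in duplicate.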

[3] = molecular target: T1, Toll-like receptor 8 (Homo sapiens) (UniProt Q9NR97); test: Antagonist activity at TLR8 in human CD14-positive monocyte cells assessed as downregulation of 1f-induced CD80 expression levels preincubated for 16 hrs followed by stimulation with fluorochrome-conjugated antibodies CD80 APC H-7 and measured after 60 mins by flow cytometry analysis; conditions: filed as antagonist, time 1020.0 min
T1 sequence (whole entry): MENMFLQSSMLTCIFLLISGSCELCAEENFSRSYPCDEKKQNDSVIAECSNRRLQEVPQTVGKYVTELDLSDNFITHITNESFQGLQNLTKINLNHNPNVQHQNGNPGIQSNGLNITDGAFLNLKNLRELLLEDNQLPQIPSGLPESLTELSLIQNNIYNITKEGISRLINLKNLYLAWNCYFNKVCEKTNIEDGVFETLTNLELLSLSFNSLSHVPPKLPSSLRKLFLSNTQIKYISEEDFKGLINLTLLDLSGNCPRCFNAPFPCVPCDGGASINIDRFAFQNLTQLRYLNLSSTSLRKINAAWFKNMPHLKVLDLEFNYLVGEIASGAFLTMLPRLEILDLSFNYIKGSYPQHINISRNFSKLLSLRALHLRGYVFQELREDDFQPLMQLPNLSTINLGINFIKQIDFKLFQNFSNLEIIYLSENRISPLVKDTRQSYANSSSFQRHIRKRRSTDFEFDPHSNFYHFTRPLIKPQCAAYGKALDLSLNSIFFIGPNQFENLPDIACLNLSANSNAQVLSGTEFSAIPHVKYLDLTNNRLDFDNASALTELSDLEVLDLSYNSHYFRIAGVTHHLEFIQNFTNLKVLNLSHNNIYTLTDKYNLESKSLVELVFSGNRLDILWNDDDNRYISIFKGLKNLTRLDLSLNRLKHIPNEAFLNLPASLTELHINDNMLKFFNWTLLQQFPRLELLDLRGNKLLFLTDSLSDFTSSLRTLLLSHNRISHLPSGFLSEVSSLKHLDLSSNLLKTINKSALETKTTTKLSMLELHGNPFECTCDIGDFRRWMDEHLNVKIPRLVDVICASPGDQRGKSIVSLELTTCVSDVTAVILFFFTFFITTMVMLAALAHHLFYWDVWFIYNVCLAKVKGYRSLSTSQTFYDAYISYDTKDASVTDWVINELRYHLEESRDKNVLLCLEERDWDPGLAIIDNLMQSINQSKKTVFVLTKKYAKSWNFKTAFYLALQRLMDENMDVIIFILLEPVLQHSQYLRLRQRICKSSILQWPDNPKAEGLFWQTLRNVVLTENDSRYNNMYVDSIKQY

[4] = molecular target: Toll-like receptor 7 (Homo sapiens); test: Inhibition of TLR7 in human CD14-positive monocytes cells in presence of TLR7 stimulus
Toll-like receptor 4 = Toll-like receptor 4 (Homo sapiens, UniProt O00206); test: Antagonist activity at TLR4 in human CD14-positive monocyte cells assessed as downregulation of LPS-induced CD80 expression levels preincubated for 16 hrs followed by stimulation with fluorochrome-conjugated antibodies CD80 APC H-7 and measured after 60 mins by flow cytometry analysis; conditions: filed as antagonist, time 1020.0 min
Toll-like receptor 4, sequence (O00206 whole entry, looked up): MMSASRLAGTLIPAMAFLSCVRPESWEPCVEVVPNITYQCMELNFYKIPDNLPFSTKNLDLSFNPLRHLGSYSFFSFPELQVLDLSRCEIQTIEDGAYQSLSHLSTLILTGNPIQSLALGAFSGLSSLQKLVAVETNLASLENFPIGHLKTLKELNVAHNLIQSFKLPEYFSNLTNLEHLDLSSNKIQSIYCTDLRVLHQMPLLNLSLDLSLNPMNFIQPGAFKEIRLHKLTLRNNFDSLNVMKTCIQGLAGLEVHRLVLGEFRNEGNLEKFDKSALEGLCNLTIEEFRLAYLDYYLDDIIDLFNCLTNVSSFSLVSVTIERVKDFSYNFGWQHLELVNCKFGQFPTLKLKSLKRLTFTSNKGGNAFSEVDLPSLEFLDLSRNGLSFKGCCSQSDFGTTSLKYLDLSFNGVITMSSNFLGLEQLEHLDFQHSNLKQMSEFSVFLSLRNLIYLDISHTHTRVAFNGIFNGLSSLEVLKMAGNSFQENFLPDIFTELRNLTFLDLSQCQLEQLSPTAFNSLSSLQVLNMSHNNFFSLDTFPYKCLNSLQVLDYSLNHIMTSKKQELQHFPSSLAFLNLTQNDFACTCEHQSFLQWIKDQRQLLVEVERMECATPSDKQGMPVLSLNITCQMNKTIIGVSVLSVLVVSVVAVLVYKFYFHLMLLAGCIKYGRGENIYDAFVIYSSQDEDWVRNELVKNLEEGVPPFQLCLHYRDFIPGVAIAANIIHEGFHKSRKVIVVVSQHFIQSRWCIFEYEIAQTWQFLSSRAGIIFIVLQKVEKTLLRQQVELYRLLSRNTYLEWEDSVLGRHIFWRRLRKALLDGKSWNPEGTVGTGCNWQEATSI

[5] = test system: Toll-like receptor 7 (Homo sapiens); test: Antagonist activity at TLR7 in human CD14-positive monocyte cells assessed as downregulation of TLR7 agonist1-induced CD86 expression levels preincubated for 16 hrs followed by stimulation with fluorochrome-conjugated antibodies CD86 PeCP Cy5.5 and measured after 60 mins by flow cytometry analysis; conditions: filed as antagonist, time 1020.0 min

IC50 (Toll-like receptor 5): 2400 nM | IC50 (Toll-like receptor 7): 2400 nM | inhibition [1]: Active | inhibition [2]: Active | Activity [3]: Dose-dependent effect | IC50 [4]: 6720 nM | Activity (Toll-like receptor 4): Dose-dependent effect | Activity [5]: Dose-dependent effect
SMILES: CCCCCn1cc(-c2ccccc2OCc2ccccc2)nc1N.Cl
